Screening data as filed in PubChem.
Dynein transport – inhibitors of GR-EGFP nuclear translocation, primary screen, dynein cargo transport inhibitor project, imaging, high-content, 3617.4 mouse cells; test concentration mostly 20 µM; stimulated with dexamethasone, 1 µM; hits give low values; z-score, hits read low; 220,000 compounds, 0.47% hits; AID 1381, 2008;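 active = plate z-score of nuclear minus cytoplasmic receptor signal below a set negative limit, without overly bright fluorescence or cell loss, cut at about -3.5 in these data, passing the limit was not always enough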;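 also: z-score of nuclear minus cytoplasmic ring GR-EGFP intensity difference per well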
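Also added: dexamethasone, 1.0 µM final. Medium: tet-free, stripped-serum medium. Detection: fixed, Hoechst-stained cells imaged at 10x for EGFP. Read-out: nuclear-to-cytoplasmic GR-EGFP distribution per well. Times: induction 48 h, compound 1 h, agonist 30 min.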
Autophagy mod – autophagy modulators in MEF cells, primary screen, imaging, high-content, MEF GFP-LC3 | MEF GFP-LC3 puncta imaging; test concentration mostly 10 µM | calls only at 10 µM (by protocol) | 190,000 compounds, 0.98% hits;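 active = percentage of spot-positive cells more than 3 SD above its plate mean, without a fluorescence outlier flag or 80% toxicity; inconclusive = no clear call, values can overlap the other calls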;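 also: spot-positive cell cutoff set from DMSO-treated cells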
Mdm2 ligase inh – MDM2-luciferase reporter signal enhancers, primary screen, MDM2 E3 ligase inhibitor project, cell-based, luminescence, 1536-well | 210,000 compounds, 0.11% hits | AID 1230, 2008 | cell-based MDM2 ubiquitination luciferase reporter, 2 h; 0 = plate control, 100 = twice control, blank-subtracted | signal enhancement, % at 5 µM;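 active = signal enhancement of 30% or more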;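 also: luminescence tracks abundance of the self-degrading MDM2-luciferase fusion protein; higher signal means inhibition of MDM2 E3 ligase activity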
Target sequence (Q00987 whole entry, looked up, the tested form may be a part): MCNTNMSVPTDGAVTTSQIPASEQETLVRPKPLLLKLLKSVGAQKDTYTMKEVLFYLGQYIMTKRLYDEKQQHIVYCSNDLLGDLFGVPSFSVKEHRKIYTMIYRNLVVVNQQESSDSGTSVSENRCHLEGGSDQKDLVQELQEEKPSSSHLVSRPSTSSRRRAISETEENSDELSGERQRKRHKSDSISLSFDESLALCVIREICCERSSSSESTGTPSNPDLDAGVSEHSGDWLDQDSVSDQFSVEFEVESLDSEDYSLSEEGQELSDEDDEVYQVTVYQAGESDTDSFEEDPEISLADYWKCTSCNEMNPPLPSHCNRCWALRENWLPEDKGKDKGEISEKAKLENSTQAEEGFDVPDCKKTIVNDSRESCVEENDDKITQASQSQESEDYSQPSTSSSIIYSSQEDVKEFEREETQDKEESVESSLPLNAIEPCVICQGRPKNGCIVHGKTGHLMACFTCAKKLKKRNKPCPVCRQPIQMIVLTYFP
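system = mammalian cells stably expressing self-ubiquitinating, self-degrading MDM2 E3–luciferase fusion | quantity = 2000 cells per well seeded | incubation = 4 h cell settling then 2 h compound exposure, 37 °C | signal = SteadyLite luminescence, 15 min reagent step | benchmarks = plate control and blank wells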
zVAD death inh – inhibitors of zVAD-triggered necroptosis, primary screen, L929 cells; 220,000 compounds, 0.38% hits; viability rescue, % at 10 µM; AID 1377, 2008; L929 zVAD necroptosis rescue, ATP luminescence, 24 h; with zVAD 60 µM;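 active = activation, scaled between plate controls, above about 75%, limit read from the data; inactive = activation under that limit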;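 also: 0% = zVAD with DMSO and 100% = DMSO alone without zVAD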
TNF necrop inh – inhibitors of TNF-alpha triggered necroptosis, primary screen, cell-based, Jurkat FADD-/-, single concentration. Jurkat FADD-/- TNF necroptosis rescue, ATP luminescence, 24 h; 0 = TNF only, 100 = no-TNF cells. activation (protection from cell death), % at 10 µM. 220,000 compounds, 0.068% hits. AID 463075, 2010;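 active = activation, meaning protection from cell death, of at least 50% relative to plate controls; inactive = activation below 50%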;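 also: necroptosis triggered by 40 ng/mL TNF-alpha added together with compound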
Dynein confirm – dynein cargo transport inhibitors, GR-EGFP translocation, confirmation, imaging, high-content imaging, GR-EGFP cells | shares compounds with Dynein transport | 3617.4 GR-EGFP nuclear translocation imaging, dexamethasone-induced | calls only at 20 µM | 1,000 compounds, 69% hits;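 active = inhibition of receptor movement into the nucleus at or above a set limit in both runs, with normal cell brightness and cell count; inconclusive = limit reached in only one run, brightness and count normal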;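 also: dexamethasone at 1 µM final in well for 30 min; nuclear minus cytoplasmic GR-EGFP mean intensity difference in channel 2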
Active calls of the source: *. Hits are enriched below; roughly 1.8% of the tested compounds scored in any of these assays.

`COc1cccc(C(=O)Oc2ccccc2/C=C\C(=O)c2cc3ccccc3o2)c1` gave Dynein transport -4*, Autophagy mod inactive, Mdm2 ligase inh -9, zVAD death inh 2, TNF necrop inh 0 and Dynein confirm active.
For CCCCS(=O)(=O)/C=C\C=C/S(=O)(=O)CCCC the results were Dynein transport -3.8, Autophagy mod inactive, Mdm2 ligase inh 31*, zVAD death inh 22, TNF necrop inh -12 and Dynein confirm active.
Screening O=C(N/N=C/c1cc2ccccc2[nH]1)c1ccccc1Cl returned Dynein transport -0.53, zVAD death inh 0 and TNF necrop inh -2.
COC(=O)C1=C(C)NC2=C(C(=O)CC(C)(C)C2)C1c1cnn(C)c1C (stereo unspecified) was read as Dynein transport -0.65, Autophagy mod inactive, Mdm2 ligase inh -3, zVAD death inh 1 and TNF necrop inh 1.
`O=C(Cc1ccc(Cl)cc1)N1CCN(C(=O)c2ccco2)CC1` gave Dynein transport -0.24, Autophagy mod inactive, Mdm2 ligase inh -34, zVAD death inh 0 and TNF necrop inh 0.
For C=C(C(=O)c1ccccc1)C(C(=C)C(=O)c1ccccc1)c1ccc(OC)cc1 the results were Dynein transport -3.8*, Mdm2 ligase inh 2, zVAD death inh 8, TNF necrop inh -23 and Dynein confirm active.
`O=[N+]([O-])c1ccc(Sc2nnnn2-c2ccccc2)nc1` gave Dynein transport -5.2*, Autophagy mod inactive, Mdm2 ligase inh -17, zVAD death inh 2, TNF necrop inh -16 and Dynein confirm active.
For CCOc1cc(/C=C2\C(=O)N(CCc3ccc(OC)c(OC)c3)C(C)=C2C(=O)OC)ccc1O the results were Dynein transport -4*, Autophagy mod inactive, zVAD death inh 0, TNF necrop inh 6 and Dynein confirm inactive.
`CCOc1cc(/C=C2\C(=O)N(Cc3ccco3)C(C)=C2C(=O)OC)ccc1O` gave Dynein transport -4.4*, Autophagy mod inactive, Mdm2 ligase inh -1, zVAD death inh 0, TNF necrop inh 2 and Dynein confirm active.
`Cc1cccc(-n2cnc3cc([N+](=O)[O-])ccc32)c1` gave Dynein transport 0.58, Autophagy mod inactive, Mdm2 ligase inh 6, zVAD death inh 20 and TNF necrop inh 2.
Screening Nc1ncnc(Sc2ncccn2)c1[N+](=O)[O-] returned Dynein transport -5.1*, Autophagy mod inactive, Mdm2 ligase inh -15, zVAD death inh 15, TNF necrop inh -16 and Dynein confirm inconclusive.
`CC1(c2ccccc2Cl)NC(=O)N(CC(=O)Nc2ccc3c(c2)OCO3)C1=O` (stereo unspecified) gave Dynein transport -1.4, Autophagy mod inactive, Mdm2 ligase inh -8, zVAD death inh 4 and TNF necrop inh 1.
`O=C(Oc1oc(-c2ccco2)nc1C=Nc1ccccc1)c1ccco1` gave Dynein transport -3.2, Autophagy mod inactive, Mdm2 ligase inh 1, zVAD death inh 0 and TNF necrop inh -11.
Screening CCSc1ncc(CO)c(N)n1 returned Dynein transport -0.18, Mdm2 ligase inh -12, zVAD death inh 0 and TNF necrop inh 0.
`N#CC(C#N)=Cc1cc2ccccc2nc1N1CCCCC1` gave Dynein transport -4.4*, Autophagy mod inactive, Mdm2 ligase inh 2, zVAD death inh 4, TNF necrop inh 0 and Dynein confirm inconclusive.
Screening Cc1ccc(NC2=NCC(=O)N2Cc2cccs2)cc1C returned Dynein transport -0.74, Autophagy mod inactive, Mdm2 ligase inh -3, zVAD death inh 0 and TNF necrop inh 0.
COc1ccc2c(c1)O[C@@H](c1cccc(C(F)(F)F)c1)[C@H](O)C2=O was read as Dynein transport 1.2, Autophagy mod inactive, zVAD death inh 1 and TNF necrop inh 0.
Cc1cccn2c(=O)c(/C=C3\SC(=S)NC3=O)c(NCCCN3CCOCC3)nc12 was read as Dynein transport -1.2, Mdm2 ligase inh -17, zVAD death inh 2 and TNF necrop inh -3.
`Cc1cc(/C=C(\C#N)C(=O)NCc2ccco2)c(C)n1-c1ccc(C(=O)O)cc1` gave Dynein transport -0.22, Autophagy mod inactive, Mdm2 ligase inh -3, zVAD death inh 2 and TNF necrop inh 1.
COc1cccc(C2CC(C(F)(F)F)n3nc(C(=O)NCc4cccnc4)cc3N2)c1 (stereo unspecified) was read as Dynein transport -3.6*, Autophagy mod inactive, Mdm2 ligase inh -13, zVAD death inh 3, TNF necrop inh -1 and Dynein confirm inactive.
Cc1cc(C)c(S(=O)(=O)ON2C(=O)c3ccccc3C2=O)cc1C was read as Dynein transport -6.1*, Autophagy mod inactive, Mdm2 ligase inh -14, zVAD death inh 0, TNF necrop inh -1 and Dynein confirm active.
For Cn1c(=O)[nH]c(=O)c2c1nc([N+](=O)[O-])n2Cc1ccccc1 the results were Dynein transport -4.9*, Mdm2 ligase inh -5, zVAD death inh 18, TNF necrop inh -32 and Dynein confirm active.
Screening O=C(COc1ccccc1F)Nc1nnc(-c2ccncc2)s1 returned Dynein transport 1.2, Autophagy mod inactive, Mdm2 ligase inh -15, zVAD death inh 0 and TNF necrop inh 2.
N#Cc1nc(COc2ccc(-c3ccccc3)cc2)oc1NCCCN1CCOCC1 was read as Dynein transport 0.11, Autophagy mod inactive, Mdm2 ligase inh -19, zVAD death inh 0 and TNF necrop inh -6.
`Cn1nc([N+](=O)[O-])c(C(C#N)c2nc3ccccc3n2C)c(Cl)c1=O` (stereo unspecified) gave Dynein transport -3.6*, Autophagy mod inactive, Mdm2 ligase inh -3, zVAD death inh 2, TNF necrop inh -1 and Dynein confirm inactive.
`COc1ccc(C2CC(c3cccs3)=NN2c2ccc(C=O)cc2)cc1` (stereo unspecified) gave Dynein transport -9.6, Autophagy mod active, Mdm2 ligase inh -10, zVAD death inh 1, TNF necrop inh 1 and Dynein confirm inactive.
